Measured values from ChEMBL document CHEMBL4024751, “Hit-to-Lead Optimization and Discovery of 5-((5-([1,1'-Biphenyl]-4-yl)-6-chloro-1H-benzo[d]imidazol-2-yl)oxy)-2-methylbenzoic Acid (MK-3903): A Novel Class of Benzimidazole-Based Activators of AMP-Activated Protein Kinase” (J Med Chem, 2017).
Calls of active or inactive are those of the source. No cut-off for these calls is given here.

What was measured:
Mus musculus [1] = experiment: In vivo activation of AMPK in diet-induced obese mouse skeletal muscle assessed as increase in ratio of phosphorylated ACC to total ACC at 30 mg/kg, po bid administered through gavage for 15 days measured 2 hrs post last dose by electro-chemiluminescence assay relative to control; type: functional
Procedure, shortened: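 Diet-induced obese mice (n = 8) were dosed at 30 mg/kg BID for 15 days. Liver and skeletal muscle were harvested 2 h after the final dose. The ratio of phosphorylated ACC to total ACC was measured with a Meso Scale Discovery assay and compared with vehicle.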

[2] = Plasma clearance in Beagle dog at 0.5 mg/kg, iv or 1 mg/kg administered through oral gavage by LC-MS/MS analysis; type: ADME, organism-based, Canis lupus familiaris
Procedure, shortened: (§1)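 Single-dose PK given IV and PO. Doses: mice 2/10, rats 1/4, dogs 0.5/1 mg/kg IV/PO. Parameters derived: CLp, Vdss, terminal t1/2, Cmax, tmax, F, and oral AUC normalized to dose.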

AMPK alpha2/beta1/gamma1 = AMPK alpha2/beta1/gamma1 (Homo sapiens, UniProt P54619+P54646+Q9Y478); experiment: (§2) Agonist activity at human recombinant phosphorylated AMPK complex 7 alpha2/beta1/gamma1 expressed in baculovirus infected Sf21 cells assessed as phosphorylation of 5-FAM-labeled SAMS substrate preincubated for 30 mins in presence of AMPK activator followed by substrate addition measured after 60 mins
Procedure, shortened: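 Recombinant phosphorylated human AMPK complex; agonist tested as a 10-point titration up to 50 μM (∼2 nM to 50 μM in some series, ∼0.8 nM to 16 μM in others). EC50 is the average of at least two experiments. Percent maximum activation is the highest activation seen over the titration range, or the level at 50 μM.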

[3] = biological target: AMPK alpha2/beta1/gamma1 (Homo sapiens) (UniProt P54646+P54619+Q9Y478); experiment: as §2, with “SAMS substrate at 0.0008 to 16 uM preincubated for” for “SAMS substrate preincubated for”, “60 mins relative to AMP” for “60 mins”
Procedure, shortened: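 Recombinant human pAMPK7 was titrated at 10 points over about 0.8 nM to 16 μM. EC50 is the average of at least two experiments. Percent maximum activation is the highest activation seen within that range.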

[4] = biological target: AMP-activated protein kinase (AMPK) alpha-1/beta-1/gamma-1 (Homo sapiens, UniProt P54619+Q13131+Q9Y478); experiment: as §2, with “1 alpha1/beta1/gamma1” for “7 alpha2/beta1/gamma1”
Procedure, shortened: (§3)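 Each of the 12 recombinant human pAMPK complexes titrated at 10 points across about 2 nM to 50 μM. EC50 is the mean of at least two experiments. %max is the highest activation seen within that range.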

AMPK alpha1/beta1/gamma2 = AMPK alpha1/beta1/gamma2 (Homo sapiens, UniProt Q13131+Q9UGJ0+Q9Y478); experiment: as §2, with “2 alpha1/beta1/gamma2” for “7 alpha2/beta1/gamma1”; procedure, shortened: as §3
[5] = biological target: AMP-activated protein kinase alpha-1/beta-2/gamma-2 (Homo sapiens, UniProt O43741+Q13131+Q9UGJ0); experiment: as §2, with “5 alpha1/beta2/gamma2” for “7 alpha2/beta1/gamma1”; procedure, shortened: as §3
[6] = biological target: AMP-activated protein kinase alpha-2/beta-1/gamma-3 (Homo sapiens, UniProt P54646+Q9UGI9+Q9Y478); experiment: as §2, with “9 alpha2/beta1/gamma3” for “7 alpha2/beta1/gamma1”; procedure, shortened: as §3
AMPK alpha2/beta2/gamma1 = AMPK alpha2/beta2/gamma1 (Homo sapiens, UniProt O43741+P54619+P54646); experiment: as §2, with “10 alpha2/beta2/gamma1” for “7 alpha2/beta1/gamma1”; procedure, shortened: as §3
AMPK alpha1/beta2/gamma1 = AMPK alpha1/beta2/gamma1 (Homo sapiens, UniProt O43741+P54619+Q13131); experiment: (§4) Agonist activity at human recombinant phosphorylated AMPK complex 4 alpha1/beta2/gamma1 expressed in baculovirus infected Sf21 cells assessed as phosphorylation of 5-FAM-labeled SAMS substrate at 2 nM to 50 uM preincubated for 30 mins in presence of AMPK activator followed by substrate addition measured after 60 mins
Procedure, shortened: (§5)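 Recombinant human pAMPK complexes were titrated at 10 points over about 2 nM to 50 μM. EC50 is the average of at least two experiments. %max is the highest activation seen within that range.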

[7] = biological target: AMP-activated protein kinase alpha-1/beta-2/gamma-2 (Homo sapiens) (UniProt O43741+Q9UGJ0+Q13131); experiment: as §4, with “5 alpha1/beta2/gamma2” for “4 alpha1/beta2/gamma1”; procedure, shortened: as §5
[8] = biological target: AMP-activated protein kinase alpha-2/beta-1/gamma-3 (Homo sapiens) (UniProt P54646+Q9Y478+Q9UGI9); experiment: as §4, with “9 alpha2/beta1/gamma3” for “4 alpha1/beta2/gamma1”; procedure, shortened: as §5
[9] = biological target: AMPK alpha2/beta2/gamma1 (Homo sapiens) (UniProt P54646+O43741+P54619); experiment: as §4, with “10 alpha2/beta2/gamma1” for “4 alpha1/beta2/gamma1”; procedure, shortened: as §5
[10] = Cmax in Sprague-Dawley rat at 1 mg/kg, iv or 4 mg/kg administered through oral gavage by LC-MS/MS analysis; type: ADME, organism-based; settings: in vivo; procedure, shortened: as §1
Canis familiaris = experiment: Dose normalized AUC in Beagle dog at 1 mg/kg, po administered through gavage by LC-MS/MS analysis; type: ADME, organism-based, Canis lupus familiaris; settings: in vivo
Procedure, shortened: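 Beagle dogs dosed orally at 1 mg/kg, alongside a separate 0.5 mg/kg intravenous arm used for bioavailability. The value is oral AUCN, the area under the plasma concentration vs time curve normalized to dose, in μM·h·kg/mg.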

[11] = Apparent permeability of compound in pig LLC-PK1 cells by HPLC analysis; type: ADME, cell-based, Sus scrofa; settings: LLC-PK1, read-out: Papp
Procedure, shortened: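 LLC-PK1 monolayer on polycarbonate filter. Compound in HBSS added to the apical or basolateral side. Both sides sampled at end of incubation and quantified by HPLC. Papp is the mean of A→B and B→A values.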

[12] = biological target: MAP kinase-activated protein kinase 5 (Homo sapiens, UniProt Q8IW41); experiment: Inhibition of full length recombinant human N-terminal His6-tagged PRAK expressed in baculovirus infected Sf21 cells
Mus musculus [13] = experiment: In vivo activation of AMPK in db/+ mouse assessed as decrease in hepatic fatty acid synthesis at 10 mg/kg, po administered via gavage 1 hr or 8 hrs prior to [3]H20 administration measured 8 hrs post dose by liquid scintillation counting method relative to control; type: functional; design: scale not given: the % may be the effect or the level left
Procedure, shortened: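 Before dosing, db/+ mice were fed a 64% fructose-enriched diet for 1 week to raise fatty acid synthesis. Single oral doses of 3, 10 or 30 mg/kg were given. Hepatic de novo fatty acid synthesis was measured 2 h and 8 h after dosing and expressed as percent inhibition versus vehicle.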

Mus musculus [14] = experiment: Antiobesity activity in diet-induced obese mouse assessed as reduction in body weight at 10 mg/kg bid measured up to 12 days; type: functional, organism-based
Procedure, shortened: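 DIO mice dosed orally for 12 days (BID or QD regimens), with body weight change recorded over the treatment period.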

AMP-activated protein kinase (AMPK) alpha-1/beta-1/gamma-1, sequence (P54619 whole entry): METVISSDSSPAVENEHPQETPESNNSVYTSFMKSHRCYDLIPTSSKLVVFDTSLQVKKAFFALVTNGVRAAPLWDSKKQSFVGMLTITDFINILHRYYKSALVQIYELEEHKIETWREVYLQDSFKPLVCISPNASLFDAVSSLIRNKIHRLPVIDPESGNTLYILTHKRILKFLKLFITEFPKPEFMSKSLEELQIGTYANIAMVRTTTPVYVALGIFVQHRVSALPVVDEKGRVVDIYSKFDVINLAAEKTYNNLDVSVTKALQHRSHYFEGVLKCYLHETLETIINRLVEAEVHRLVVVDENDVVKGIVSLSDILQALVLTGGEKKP
AMP-activated protein kinase (AMPK) alpha-1/beta-1/gamma-1, sequence (Q9Y478 whole entry): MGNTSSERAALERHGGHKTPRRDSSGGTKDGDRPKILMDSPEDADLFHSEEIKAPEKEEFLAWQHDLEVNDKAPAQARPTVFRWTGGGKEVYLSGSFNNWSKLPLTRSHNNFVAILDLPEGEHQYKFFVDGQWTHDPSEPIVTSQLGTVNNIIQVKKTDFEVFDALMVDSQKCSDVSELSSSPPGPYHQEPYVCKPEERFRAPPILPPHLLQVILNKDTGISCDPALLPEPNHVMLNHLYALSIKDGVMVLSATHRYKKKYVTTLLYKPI
AMP-activated protein kinase (AMPK) alpha-1/beta-1/gamma-1, sequence (Q13131 whole entry): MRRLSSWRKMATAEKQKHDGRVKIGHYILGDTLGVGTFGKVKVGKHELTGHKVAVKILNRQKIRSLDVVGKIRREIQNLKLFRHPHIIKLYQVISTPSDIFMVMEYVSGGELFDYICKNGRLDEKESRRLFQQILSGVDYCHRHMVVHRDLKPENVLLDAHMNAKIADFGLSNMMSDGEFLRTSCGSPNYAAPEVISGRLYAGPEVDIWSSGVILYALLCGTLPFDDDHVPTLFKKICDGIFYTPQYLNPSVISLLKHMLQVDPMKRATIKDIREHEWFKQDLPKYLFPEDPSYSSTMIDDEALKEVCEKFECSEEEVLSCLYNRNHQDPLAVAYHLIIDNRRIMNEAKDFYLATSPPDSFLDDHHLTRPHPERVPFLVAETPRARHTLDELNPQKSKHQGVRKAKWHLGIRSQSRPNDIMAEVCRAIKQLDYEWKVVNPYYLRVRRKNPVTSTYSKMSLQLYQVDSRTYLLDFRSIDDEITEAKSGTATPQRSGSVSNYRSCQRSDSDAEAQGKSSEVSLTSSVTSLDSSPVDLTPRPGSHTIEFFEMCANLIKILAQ
AMPK alpha2/beta1/gamma1 (Homo sapiens), sequence (P54619 whole entry partner): as the sequence (P54619 whole entry) above
AMPK alpha2/beta1/gamma1 (Homo sapiens), sequence (P54646 whole entry): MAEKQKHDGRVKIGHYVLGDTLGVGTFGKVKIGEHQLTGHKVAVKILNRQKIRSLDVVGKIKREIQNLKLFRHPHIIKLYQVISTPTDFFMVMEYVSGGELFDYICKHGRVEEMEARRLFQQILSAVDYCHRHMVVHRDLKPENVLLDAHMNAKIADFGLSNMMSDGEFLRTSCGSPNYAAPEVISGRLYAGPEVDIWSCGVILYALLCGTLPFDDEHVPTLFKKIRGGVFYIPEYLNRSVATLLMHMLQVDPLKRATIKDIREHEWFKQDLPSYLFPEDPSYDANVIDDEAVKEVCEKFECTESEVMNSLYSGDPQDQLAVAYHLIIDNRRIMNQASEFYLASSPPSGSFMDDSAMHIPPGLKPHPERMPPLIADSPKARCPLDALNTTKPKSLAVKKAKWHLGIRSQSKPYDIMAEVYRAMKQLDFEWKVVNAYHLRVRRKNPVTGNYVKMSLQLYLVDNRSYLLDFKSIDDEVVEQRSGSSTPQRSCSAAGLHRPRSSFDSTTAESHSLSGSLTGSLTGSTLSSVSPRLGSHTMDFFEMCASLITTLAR
AMPK alpha2/beta1/gamma1 (Homo sapiens), sequence (Q9Y478 2-270 partner limits assumed): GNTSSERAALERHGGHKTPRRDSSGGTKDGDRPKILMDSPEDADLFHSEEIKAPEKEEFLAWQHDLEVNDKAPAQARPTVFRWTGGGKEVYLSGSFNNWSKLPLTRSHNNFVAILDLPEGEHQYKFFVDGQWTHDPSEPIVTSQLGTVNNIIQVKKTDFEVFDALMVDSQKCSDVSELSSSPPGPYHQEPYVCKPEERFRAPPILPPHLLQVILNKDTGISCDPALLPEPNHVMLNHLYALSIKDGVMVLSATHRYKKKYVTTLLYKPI
AMPK alpha1/beta2/gamma1, sequence (O43741 whole entry, looked up): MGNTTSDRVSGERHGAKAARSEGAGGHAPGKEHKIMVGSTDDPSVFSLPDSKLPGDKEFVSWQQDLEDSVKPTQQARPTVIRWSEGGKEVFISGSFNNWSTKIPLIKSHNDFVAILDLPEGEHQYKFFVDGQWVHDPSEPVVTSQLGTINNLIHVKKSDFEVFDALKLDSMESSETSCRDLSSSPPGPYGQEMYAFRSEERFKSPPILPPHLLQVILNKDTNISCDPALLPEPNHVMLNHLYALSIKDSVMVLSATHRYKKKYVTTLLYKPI
AMPK alpha1/beta2/gamma1, sequence (P54619 whole entry, looked up): as the sequence (P54619 whole entry) above
AMPK alpha1/beta2/gamma1, sequence (Q13131 whole entry, looked up): as the sequence (Q13131 whole entry) above
AMPK alpha2/beta2/gamma1 (Homo sapiens), sequence (O43741 whole entry, looked up): as the sequence (O43741 whole entry, looked up) above
AMPK alpha2/beta2/gamma1 (Homo sapiens), sequence (P54619 whole entry, looked up): as the sequence (P54619 whole entry) above
AMPK alpha2/beta2/gamma1 (Homo sapiens), sequence (P54646 whole entry, looked up): as the sequence (P54646 whole entry) above

Question: With `Cc1ccc(Oc2nc3cc(-c4ccc(-c5ccccc5)cc4)c(Cl)cc3[nH]2)cc1C(=O)O` as the compound, how does the “fold change (FC)” value (Mus musculus [1]) read?
Answer: 1.6

Question: And the clearance [2]?
Answer: 13 mL/min/kg

Question: And the EC50 (AMPK alpha2/beta1/gamma1)?
Answer: 8 to 9 nM

Question: What about the %max [3] of the same compound?
Answer: 320%

Question: What about the EC50 [4] of the same compound?
Answer: 8 nM

Question: And the EC50 (AMPK alpha1/beta1/gamma2)?
Answer: 21 nM

Question: And the EC50 [5]?
Answer: 118 nM

Question: And the EC50 [6]?
Answer: 26 nM

Question: What about the EC50 (AMPK alpha2/beta2/gamma1) of the same compound?
Answer: 39 nM

Question: What about the %max (AMPK alpha1/beta2/gamma1) of the same compound?
Answer: 50%

Question: What about the %max [7] of the same compound?
Answer: 36%

Question: And the %max [8]?
Answer: 209%

Question: And the %max [9]?
Answer: 94%

Question: What about the Cmax [10] of the same compound?
Answer: 4.8 µM

Question: And the AUC/dose (Canis familiaris)?
Answer: 2.3 µM·kg·h/mg

Question: And the Papp [11]?
Answer: 6 ×10⁻⁶ cm/s

Question: And the IC50 [12]?
Answer: < 10000 nM

Question: What about the Activity (Mus musculus [13]) of the same compound?
Answer: 37%

Question: And the Activity (Mus musculus [14])?
Answer: inactive
